According to ChEMBL document CHEMBL4689842, “EUbOPEN Chemogenomics Library wave 1” (2021):

Tests used:
[1] = system: U2OS; experiment: Multiplex assay against U2OS; type: toxicity, cell-based; details: human
Outline: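 Cells were classed with CellPathfinder machine-learning gating, first as Hoechst high-intensity objects or normal cells, then (normal cells) as healthy, pyknosed or fragmented nuclei, and finally (pyknosed cells) as mitotic or apoptotic. Staining of live cells at seeding used Hoechst33342, BioTracker Green Microtubule Cytoskeleton Dye, MitoTracker Red and Annexin V Alexa Fluor 680, with imaging on a CQ1 microscope at 37°C and 5% CO2 after compound addition. Tubulin, mitochondrial-mass and membrane-permeability phenotypes are per cents of healthy-nucleus cells.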

[2] = system: Fibroblast; experiment: Incucyte cell viability with human fibroblast; type: toxicity, cell-based; details: 10 µM, compound concentration 10 uM; note: filed as whole numbers so only -1 and 0 and 1 occur
[3] = 12 h, 1 µM, compound concentration 1 uM, replicate 1
[4] = 12 h, 1 µM, compound concentration 1 uM, replicate 2
[5] = 12 h, 10 µM, compound concentration 10 uM, replicate 1
[6] = 12 h, 10 µM, compound concentration 10 uM, replicate 2
[7] = 24 h, 1 µM, compound concentration 1 uM, replicate 1
[8] = 24 h, 1 µM, compound concentration 1 uM, replicate 2
[9] = 24 h, 10 µM, compound concentration 10 uM, replicate 1
[10] = 24 h, 10 µM, compound concentration 10 uM, replicate 2
[11] = 48 h, 1 µM, compound concentration 1 uM, replicate 1
[12] = 48 h, 1 µM, compound concentration 1 uM, replicate 2
[13] = 48 h, 10 µM, compound concentration 10 uM, replicate 1
[14] = 48 h, 10 µM, compound concentration 10 uM, replicate 2

Cl.NC[C@@H]1O[C@H](C23CC4CC(CC(C4)C2)C3)Cc2c1ccc(O)c2O
Population Apoptotic (%) [1, 3]: 60% | Population Fragmented Nuclei (%) [1, 3]: 10% | Population Healthy Nuclei (%) [1, 3]: 80% | Population Hoechst High Intensity Objects (%) [1, 3]: 7% | Population Membrane Permeable-Phenotype (%) [1, 3]: 5% | Population Mitochondria Different-Phenotype (%) [1, 3]: 11% | Population Mitotic Cells (%) [1, 3]: 40% | Population Normal (%) [1, 3]: 92% | Population Pyknosed Nuclei (%) [1, 3]: 9% | Population Tubulin-Different-Phenotype (%) [1, 3]: 6% | Total Cell Count [1, 3]: 116 | Population Apoptotic (%) [1, 4]: 0% | Population Fragmented Nuclei (%) [1, 4]: 6% | Population Healthy Nuclei (%) [1, 4]: 91% | Population Hoechst High Intensity Objects (%) [1, 4]: 3% | Population Membrane Permeable-Phenotype (%) [1, 4]: 2% | Population Mitochondria Different-Phenotype (%) [1, 4]: 9% | Population Mitotic Cells (%) [1, 4]: 100% | Population Normal (%) [1, 4]: 96% | Population Pyknosed Nuclei (%) [1, 4]: 2% | Population Tubulin-Different-Phenotype (%) [1, 4]: 10% | Total Cell Count [1, 4]: 95 | Population Apoptotic (%) [1, 5]: 37% | Population Fragmented Nuclei (%) [1, 5]: 31% | Population Healthy Nuclei (%) [1, 5]: 36% | Population Hoechst High Intensity Objects (%) [1, 5]: 8% | Population Membrane Permeable-Phenotype (%) [1, 5]: 3% | Population Mitochondria Different-Phenotype (%) [1, 5]: 13% | Population Mitotic Cells (%) [1, 5]: 62% | Population Normal (%) [1, 5]: 92% | Population Pyknosed Nuclei (%) [1, 5]: 31% | Population Tubulin-Different-Phenotype (%) [1, 5]: 5% | Total Cell Count [1, 5]: 150 | Population Apoptotic (%) [1, 6]: 52% | Population Fragmented Nuclei (%) [1, 6]: 39% | Population Healthy Nuclei (%) [1, 6]: 32% | Population Hoechst High Intensity Objects (%) [1, 6]: 10% | Population Membrane Permeable-Phenotype (%) [1, 6]: 9% | Population Mitochondria Different-Phenotype (%) [1, 6]: 22% | Population Mitotic Cells (%) [1, 6]: 47% | Population Normal (%) [1, 6]: 89% | Population Pyknosed Nuclei (%) [1, 6]: 27% | Population Tubulin-Different-Phenotype (%) [1, 6]: 27% | Total Cell Count [1, 6]: 76 | Population Apoptotic (%) [1, 7]: 46% | Population Fragmented Nuclei (%) [1, 7]: 11% | Population Healthy Nuclei (%) [1, 7]: 79% | Population Hoechst High Intensity Objects (%) [1, 7]: 7% | Population Membrane Permeable-Phenotype (%) [1, 7]: 2% | Population Mitochondria Different-Phenotype (%) [1, 7]: 3% | Population Mitotic Cells (%) [1, 7]: 53% | Population Normal (%) [1, 7]: 92% | Population Pyknosed Nuclei (%) [1, 7]: 9% | Population Tubulin-Different-Phenotype (%) [1, 7]: 9% | Total Cell Count [1, 7]: 146 | Population Apoptotic (%) [1, 8]: 42% | Population Fragmented Nuclei (%) [1, 8]: 8% | Population Healthy Nuclei (%) [1, 8]: 85% | Population Hoechst High Intensity Objects (%) [1, 8]: 2% | Population Membrane Permeable-Phenotype (%) [1, 8]: 5% | Population Mitochondria Different-Phenotype (%) [1, 8]: 10% | Population Mitotic Cells (%) [1, 8]: 57% | Population Normal (%) [1, 8]: 97% | Population Pyknosed Nuclei (%) [1, 8]: 6% | Population Tubulin-Different-Phenotype (%) [1, 8]: 12% | Total Cell Count [1, 8]: 114 | Population Apoptotic (%) [1, 9]: 76% | Population Fragmented Nuclei (%) [1, 9]: 38% | Population Healthy Nuclei (%) [1, 9]: 33% | Population Hoechst High Intensity Objects (%) [1, 9]: 6% | Population Membrane Permeable-Phenotype (%) [1, 9]: 7% | Population Mitochondria Different-Phenotype (%) [1, 9]: 7% | Population Mitotic Cells (%) [1, 9]: 23% | Population Normal (%) [1, 9]: 93% | Population Pyknosed Nuclei (%) [1, 9]: 27% | Population Tubulin-Different-Phenotype (%) [1, 9]: 17% | Total Cell Count [1, 9]: 161 | Population Apoptotic (%) [1, 10]: 92% | Population Fragmented Nuclei (%) [1, 10]: 50% | Population Healthy Nuclei (%) [1, 10]: 29% | Population Hoechst High Intensity Objects (%) [1, 10]: 18% | Population Membrane Permeable-Phenotype (%) [1, 10]: 26% | Population Mitochondria Different-Phenotype (%) [1, 10]: 26% | Population Mitotic Cells (%) [1, 10]: 7% | Population Normal (%) [1, 10]: 81% | Population Pyknosed Nuclei (%) [1, 10]: 20% | Population Tubulin-Different-Phenotype (%) [1, 10]: 26% | Total Cell Count [1, 10]: 80 | Population Apoptotic (%) [1, 11]: 33% | Population Fragmented Nuclei (%) [1, 11]: 8% | Population Hoechst High Intensity Objects (%) [1, 11]: 6% | Population Membrane Permeable-Phenotype (%) [1, 11]: 0% | Population Mitochondria Different-Phenotype (%) [1, 11]: 14% | Population Mitotic Cells (%) [1, 11]: 66% | Population Normal (%) [1, 11]: 93% | Population Pyknosed Nuclei (%) [1, 11]: 9% | Population Tubulin-Different-Phenotype (%) [1, 11]: 12% | Total Cell Count [1, 11]: 198 | Population Apoptotic (%) [1, 12]: 57% | Population Fragmented Nuclei (%) [1, 12]: 11% | Population Healthy Nuclei (%) [1, 12]: 82% | Population Hoechst High Intensity Objects (%) [1, 12]: 3% | Population Membrane Permeable-Phenotype (%) [1, 12]: 3% | Population Mitochondria Different-Phenotype (%) [1, 12]: 21% | Population Mitotic Cells (%) [1, 12]: 42% | Population Normal (%) [1, 12]: 96% | Population Pyknosed Nuclei (%) [1, 12]: 5% | Population Tubulin-Different-Phenotype (%) [1, 12]: 13% | Total Cell Count [1, 12]: 127 | Population Apoptotic (%) [1, 13]: 84% | Population Fragmented Nuclei (%) [1, 13]: 33% | Population Healthy Nuclei (%) [1, 13]: 33% | Population Hoechst High Intensity Objects (%) [1, 13]: 13% | Population Membrane Permeable-Phenotype (%) [1, 13]: 20% | Population Mitochondria Different-Phenotype (%) [1, 13]: 16% | Population Mitotic Cells (%) [1, 13]: 16% | Population Normal (%) [1, 13]: 86% | Population Pyknosed Nuclei (%) [1, 13]: 32% | Population Tubulin-Different-Phenotype (%) [1, 13]: 37% | Total Cell Count [1, 13]: 180 | Population Apoptotic (%) [1, 14]: 91% | Population Fragmented Nuclei (%) [1, 14]: 50% | Population Healthy Nuclei (%) [1, 14]: 27% | Population Hoechst High Intensity Objects (%) [1, 14]: 34% | Population Membrane Permeable-Phenotype (%) [1, 14]: 80% | Population Mitochondria Different-Phenotype (%) [1, 14]: 53% | Population Mitotic Cells (%) [1, 14]: 8% | Population Normal (%) [1, 14]: 65% | Population Pyknosed Nuclei (%) [1, 14]: 22% | Population Tubulin-Different-Phenotype (%) [1, 14]: 66% | Total Cell Count [1, 14]: 82 | Growth Rate ([2]; 6 h, replicate number 1, timepoint 6 hours): 0 | Growth Rate ([2]; 12 h, replicate number 1, timepoint 12 hours): 0 | Growth Rate ([2]; 18 h, replicate number 1, timepoint 18 hours): 0 | Growth Rate ([2]; 24 h, replicate number 1, timepoint 24 hours): 0
